Reference: ChEMBL document CHEMBL1148452, “Fluoroartemisinin: trifluoromethyl analogues of artemether and artesunate” (J Med Chem, 2004)
“And” between values parts separate entries of the source, which are not always exact repeats. Identical values can stand only once.

Key:
Plasmodium falciparum = assay: In vitro antimalarial activity against Plasmodium falciparum FCB1; assay type: functional, organism-based
In short: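 P. falciparum FCB1 (chloroquine-resistant) cultured continuously in human erythrocytes. Ring-synchronized cultures at 1% parasitemia and 1% final hematocrit were exposed to serial dilutions, with methanol or DMSO ≤0.1%. Cultures received [3H]-hypoxanthine and were incubated 48 h at 37 °C. Incorporated radioactivity was compared with drug-free controls, and IC50 was taken by nonlinear regression of log(dose)-response. Mean of three experiments.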

Mus musculus [1] = assay: (§1) Percentage uM/kg); assay type: functional; parameters: concentration or dose not given beside the values
In short: (§2)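 Female ICR (CD-1) mice (18–20 g) infected with P. berghei NK 173, following Peters' 4-day test. Dosing was intraperitoneal for 4 days, with four to five mice per group. Parasitemia was counted and inhibition calculated against infected untreated controls. Survey dose 35.5 μmol/kg. ED50/ED90 came from doses of 0.5–10 mg/kg, with parasitemia read on day 4.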

Mus musculus [2] = assay: as §1; assay type: functional; in short: as §2
Mus musculus [3] = assay: as §1; assay type: functional; in short: as §2; remark: listed apart in the source
Mus musculus [4] = assay: as §1; assay type: functional; in short: as §2; remark: listed apart in the source
[5] = Plasmatic Half-life after intravenous administration to rat; assay type: ADME, organism-based; conditions: plasma
Mus musculus [6] = assay: as §1; assay type: functional; in short: as §2; remark: listed apart in the source
[7] = Half-life at pH 1; assay type: ADME; conditions: buffer
Mus musculus [8] = assay: In vivo antimalarial activity against Plasmodium berghei NK 173 infected mice (Mus musculus) administered i.p. at the end of 4 day; assay type: functional; in short: as §2
Mus musculus [9] = assay: as §1; assay type: functional; in short: as §2; remark: listed apart in the source
Mus musculus [10] = assay: (§3) In vivo antimalarial activity against Plasmodium berghei NK173 infected mice (Mus musculus) administered intraperitoneal. at the end of 4 day; assay type: functional; conditions: ip, 96 h; in short: as §2
Mus musculus [11] = assay: In vivo antimalarial activity against Plasmodium berghei NK173 infected mice (Mus musculus) administered intraperitoneally. at the end of 4 day; assay type: functional; conditions: ip, 96 h
In short: (§4)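 Female ICR (CD-1) mice (18–20 g), 4–5 per group, infected with P. berghei NK 173 and dosed intraperitoneally for 4 days at 0.5 to 10 mg/kg (Peters protocol). Parasitemia was counted at day 4, and inhibition was calculated against infected untreated controls. ED50 and ED90 were derived from these counts.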

Mus musculus [12] = assay: as §3; assay type: functional; in short: as §4
[13] = Mus musculus, ip, 96 h, read-out: ED90

SMILES | IC50 (Plasmodium falciparum) | Parasitemia (Mus musculus [1]) | Parasitemia (Mus musculus [2]) | Parasitemia (Mus musculus [3]) | Parasitemia (Mus musculus [4]) | half-life [5] | Parasitemia (Mus musculus [6]) | half-life [7] | ED90 (Mus musculus [8]) | ED90 (Mus musculus [8]; [13]) | Parasitemia (Mus musculus [9]) | ED50 (Mus musculus [10]) | ED50 (Mus musculus [11]) | ED90 (Mus musculus [12]) | ED90 (Mus musculus [12]; [13])
C[C@@H]1CC[C@H]2[C@@H](C)[C@](OCC(=O)O)(C(F)(F)F)OC3O[C@]4(C)CC[C@@H]1[C@]32OO4 (some centres undefined) | 30.4 nM | 47.5% |  |  |  |  |  |  |  |  |  |  |  |  | 
C[C@@H]1CCC2[C@@H](C)[C@](OO)(C(F)(F)F)OC3O[C@]4(C)CCC1[C@]32OO4 (some centres undefined) | 13.2 nM | 5.5% | 36.8% | 28.3% | 41.7% |  |  |  |  |  |  |  |  |  | 
C[C@@H]1CC[C@H]2[C@@H](C)[C@](O)(C(F)(F)F)O[C@@H]3O[C@]4(C)CC[C@@H]1[C@]32OO4 | 9.4 nM | 4% |  | 10.7% |  | 1.43 h | 22.1% |  |  |  |  |  |  |  | 
C[C@@H]1CCC2[C@@H](C)[C@](OCC(F)(F)F)(C(F)(F)F)OC3O[C@]4(C)CCC1[C@]32OO4 (some centres undefined) | 8.3 nM | 0% |  | 0% |  |  |  | 215 h |  |  |  |  |  |  | 
CO[C@@]1(C(F)(F)F)OC2O[C@]3(C)CCC4[C@H](C)CCC([C@H]1C)[C@@]24OO3 (some centres undefined) | 0.8 nM | 0% |  | 0% |  |  | 0% | 660 h | 17.5 µM/kg | 6.4 mg/kg | 0% | 1.25 mg/kg and 3.4 µmol/kg |  |  | 
C[C@@H]1CC[C@H]2[C@@H](C)[C@](OCC=O)(C(F)(F)F)OC3O[C@]4(C)CC[C@@H]1[C@]32OO4 (some centres undefined) | 21.4 nM | 0.2% | 46.8% | 7.8% | 26.8% |  |  |  |  |  | 29.6% |  |  |  | 
CCO[C@@]1(C(F)(F)F)OC2O[C@]3(C)CCC4[C@H](C)CCC([C@H]1C)[C@@]24OO3 (some centres undefined) | 3.3 nM | 0% |  | 0% |  |  | 0% | 500 h |  |  | 3.8% |  |  |  | 
C[C@@H]1CCC2[C@@H](C)[C@@H](O)OC3O[C@]4(C)CCC1[C@]32OO4 (some centres undefined) |  |  |  |  |  | 0.438 h |  |  |  |  |  |  |  |  | 
COC1O[C@@H]2O[C@]3(C)CCC4[C@H](C)CCC([C@H]1C)[C@]42OO3 (some centres undefined) | 3.5 nM | 2.2% | 48.1% | 5.5% | 39.2% |  |  |  |  |  |  |  | 2.5 mg/kg and 8.4 µmol/kg | 28.5 µM/kg | 8.5 mg/kg
C[C@@H]1CC[C@H]2[C@@H](C)[C@](OCC(O)CO)(C(F)(F)F)OC3O[C@]4(C)CC[C@@H]1[C@]32OO4 (some centres undefined) | 0.9 nM | 2.1% |  | 12.1% | 28.8% |  | 46.3% |  |  |  |  |  |  |  | 
C[C@@H]1CC[C@H]2[C@@H](C)[C@](OCc3ccc(C(=O)[O-])cc3)(C(F)(F)F)OC3O[C@]4(C)CC[C@@H]1[C@]32OO4.[Na+] (some centres undefined) | 10.6 nM | 25.9% | 25.6% | 26.8% | 34.9% |  |  | 680 h |  |  |  |  |  |  | 
COc1ccc(N[C@@]2(C(F)(F)F)OC3O[C@]4(C)CCC5[C@H](C)CCC([C@H]2C)[C@@]35OO4)cc1 (some centres undefined) | 12.3 nM | 0% | 8.1% | 0% | 0.1% |  |  | 30 h |  |  | 0% |  |  |  | 
